# Test results published in ChEMBL document CHEMBL1833921, “Synthesis and biological evaluation of phenstatin metabolites” (Bioorg Med Chem, 2011).
# pIC50: −log10 of the molar value.
# Key:
# SK-MEL-28 = test: Cytotoxicity against human SK-MEL-28 cells assessed as growth inhibition at 10^-5 M after 48 hrs by sulforhodamine B assay; format: functional; conditions: SK-MEL-28, 48 h, read-out: GI
# DU-145 [1] = test: Cytotoxicity against human DU145 cells assessed as growth inhibition at 10^-5 M after 48 hrs by sulforhodamine B assay; format: functional; conditions: DU-145, 48 h, read-out: GI
# MCF7 [2] = test: Cytotoxicity against human MCF7 cells assessed as growth inhibition at 10^-5 M after 48 hrs by sulforhodamine B assay; format: functional; conditions: MCF7, 48 h, read-out: GI
# Hs-578T = test: Cytotoxicity against human HS578T cells assessed as growth inhibition at 10^-5 M after 48 hrs by sulforhodamine B assay; format: functional; conditions: read-out: GI
# A549 [3] = test: Cytotoxicity against human A549/ATCC cells assessed as growth inhibition at 10^-5 M after 48 hrs by sulforhodamine B assay; format: functional; conditions: A549, 48 h, read-out: GI
# SK-OV-3 = test: Cytotoxicity against human SKOV3 cells assessed as growth inhibition at 10^-5 M after 48 hrs by sulforhodamine B assay; format: functional; conditions: SK-OV-3, 48 h, read-out: GI
# SF-295 [4] = test: Cytotoxicity against human SF295 cells assessed as growth inhibition at 10^-5 M after 48 hrs by sulforhodamine B assay; format: functional; conditions: SF-295, 48 h, read-out: GI
# COLO 205 [5] = test: Cytotoxicity against human COLO205 cells assessed as growth inhibition at 10^-5 M after 48 hrs by sulforhodamine B assay; format: functional; conditions: COLO 205, 48 h, read-out: GI
# UACC-62 = test: Cytotoxicity against human UACC62 cells assessed as growth inhibition at 10^-5 M after 48 hrs by sulforhodamine B assay; format: functional; conditions: UACC-62, 48 h, read-out: GI
# NCI-H522 = test: Cytotoxicity against human NCI-H522 cells assessed as growth inhibition at 10^-5 M after 48 hrs by sulforhodamine B assay; format: functional; conditions: NCI-H522, 48 h, read-out: GI
# SF-539 = test: Cytotoxicity against human SF539 cells assessed as growth inhibition at 10^-5 M after 48 hrs by sulforhodamine B assay; format: functional; conditions: SF-539, 48 h, read-out: GI
# MDA-MB-435 = test: Cytotoxicity against human MDA-MB-435 cells assessed as growth inhibition at 10^-5 M after 48 hrs by sulforhodamine B assay; format: functional; conditions: MDA-MB-435, 48 h, read-out: GI
# K562 = test: Cytotoxicity against human K562 cells assessed as growth inhibition at 10^-5 M after 48 hrs by sulforhodamine B assay; format: functional; conditions: K562, 48 h, read-out: GI
# MDA-MB-468 = test: Cytotoxicity against human MDA-MB-468 cells assessed as growth inhibition at 10^-5 M after 48 hrs by sulforhodamine B assay; format: functional; conditions: MDA-MB-468, 48 h, read-out: GI
# OVCAR-3 [6] = test: Cytotoxicity against human OVCAR3 cells assessed as growth inhibition at 10^-5 M after 48 hrs by sulforhodamine B assay; format: functional; conditions: OVCAR-3, 48 h, read-out: GI
# KM12 = test: Cytotoxicity against human KM12 cells assessed as growth inhibition at 10^-5 M after 48 hrs by sulforhodamine B assay; format: functional; conditions: KM12, 48 h, read-out: GI
# UO-31 = test: Cytotoxicity against human UO31 cells assessed as growth inhibition at 10^-5 M after 48 hrs by sulforhodamine B assay; format: functional; conditions: UO-31, 48 h, read-out: GI
# CAKI-1 = test: Cytotoxicity against human Caki1 cells assessed as growth inhibition at 10^-5 M after 48 hrs by sulforhodamine B assay; format: functional; conditions: CAKI-1, 48 h, read-out: GI
# EKVX = test: Cytotoxicity against human EKVX cells assessed as growth inhibition at 10^-5 M after 48 hrs by sulforhodamine B assay; format: functional; conditions: read-out: GI
# HCT-15 = test: Cytotoxicity against human HCT15 cells assessed as growth inhibition at 10^-5 M after 48 hrs by sulforhodamine B assay; format: functional; conditions: HCT-15, 48 h, read-out: GI
# SN12C = test: Cytotoxicity against human SN12C cells assessed as growth inhibition at 10^-5 M after 48 hrs by sulforhodamine B assay; format: functional; conditions: read-out: GI
# OVCAR-4 = test: Cytotoxicity against human OVCAR4 cells assessed as growth inhibition at 10^-5 M after 48 hrs by sulforhodamine B assay; format: functional; conditions: OVCAR-4, 48 h, read-out: GI
# SK-MEL-2 = test: Cytotoxicity against human SK-MEL-2 cells assessed as growth inhibition at 10^-5 M after 48 hrs by sulforhodamine B assay; format: functional; conditions: SK-MEL-2, 48 h, read-out: GI
# NCI-H460 [7] = test: Cytotoxicity against human NCI-H460 cells assessed as growth inhibition at 10^-5 M after 48 hrs by sulforhodamine B assay; format: functional; conditions: NCI-H460, 48 h, read-out: GI
# HCC 2998 = test: Cytotoxicity against human HCC2998 cells assessed as growth inhibition at 10^-5 M after 48 hrs by sulforhodamine B assay; format: functional; conditions: HCC 2998, 48 h, read-out: GI
# [8] = Inhibition of bovine brain tubulin polymerization after 30 mins by turbidimetry analysis; set-up: species or system Bos taurus
# Method in brief: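 Lyophilized bovine brain tubulin (97%) reconstituted to 5 mg/mL in 80 mM PIPES pH 6.9, 2 mM MgCl₂, 0.5 mM EGTA, 1.0 mM GTP and 5% glycerol. Compound in DMSO was added to this solution in a quartz cuvette at 0 °C. Assembly was followed as the rise in absorbance at 340 nm at 37 °C. IC₅₀ is the molar concentration halving the extent of assembly after 30 min.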
# SF-268 = test: Cytotoxicity against human SF268 cells assessed as growth inhibition at 10^-5 M after 48 hrs by sulforhodamine B assay; format: functional; conditions: SF-268, 48 h, read-out: GI
# HCT-116 = test: Cytotoxicity against human HCT116 cells assessed as growth inhibition at 10^-5 M after 48 hrs by sulforhodamine B assay; format: functional; conditions: HCT-116, 48 h, read-out: GI
# HL-60(TB) = test: Cytotoxicity against human HL-60(TB) cells assessed as growth inhibition at 10^-5 M after 48 hrs by sulforhodamine B assay; format: functional; conditions: HL-60, 48 h, read-out: GI
# NCI-H322M = test: Cytotoxicity against human NCI-H322M cells assessed as growth inhibition at 10^-5 M after 48 hrs by sulforhodamine B assay; format: functional; conditions: read-out: GI
# MDA-MB-231 = test: Cytotoxicity against human MDA-MB-231/ATCC cells assessed as growth inhibition at 10^-5 M after 48 hrs by sulforhodamine B assay; format: functional; conditions: MDA-MB-231, 48 h, read-out: GI
# RXF 393 = test: Cytotoxicity against human RXF393 cells assessed as growth inhibition at 10^-5 M after 48 hrs by sulforhodamine B assay; format: functional; conditions: RXF 393, 48 h, read-out: GI
# M14 = test: Cytotoxicity against human M14 cells assessed as growth inhibition at 10^-5 M after 48 hrs by sulforhodamine B assay; format: functional; conditions: M14, 48 h, read-out: GI
# CCRF-CEM = test: Cytotoxicity against human CCRF-CEM cells assessed as growth inhibition at 10^-5 M after 48 hrs by sulforhodamine B assay; format: functional; conditions: read-out: GI
# OVCAR-5 = test: Cytotoxicity against human OVCAR5 cells assessed as growth inhibition at 10^-5 M after 48 hrs by sulforhodamine B assay; format: functional; conditions: OVCAR-5, 48 h, read-out: GI
# NCI/ADR-RES = test: Cytotoxicity against human NCI/ADR-RES cells assessed as growth inhibition at 10^-5 M after 48 hrs by sulforhodamine B assay; format: functional; conditions: read-out: GI
# [9] = Solubility in water; format: physicochemical; conditions: buffer
# COLO 205 [10] = test: Cytotoxicity against human COLO205 cells after 48 hrs by sulforhodamine B assay; format: functional; conditions: COLO 205, 48 h
# MCF7 [11] = test: Cytotoxicity against human MCF7 cells after 48 hrs by sulforhodamine B assay; format: functional; conditions: MCF7, 48 h
# A498 = test: Cytotoxicity against human A498 cells after 48 hrs by sulforhodamine B assay; format: functional; conditions: A498, 48 h
# NCI-H460 [12] = test: Cytotoxicity against human NCI-H460 cells after 48 hrs by sulforhodamine B assay; format: functional; conditions: NCI-H460, 48 h
# OVCAR-3 [13] = test: Cytotoxicity against human OVCAR3 cells after 48 hrs by sulforhodamine B assay; format: functional; conditions: OVCAR-3, 48 h
# DU-145 [14] = test: Cytotoxicity against human DU145 cells after 48 hrs by sulforhodamine B assay; format: functional; conditions: DU-145, 48 h
# HT-29 = test: Cytotoxicity against human HT29 cells after 48 hrs by sulforhodamine B assay; format: functional; conditions: HT-29, 48 h
# SF-295 [15] = test: Cytotoxicity against human SF295 cells after 48 hrs by sulforhodamine B assay; format: functional; conditions: SF-295, 48 h
# A549 [16] = test: Cytotoxicity against human A549 cells after 48 hrs by sulforhodamine B assay; format: functional; conditions: A549, 48 h
# HL-60 = test: Cytotoxicity against human HL60 cells after 48 hrs by sulforhodamine B assay; format: functional; conditions: HL-60, 48 h
compound,measurement,setting,value
COc1cc2c(c(O)c1OC)C(=O)c1cc(OC)c(OC)c(OC)c1C2=O,inhibition of growth at 10 µM,SK-MEL-28,15%
same,inhibition of growth at 10 µM,DU-145 [1],7.83%
same,inhibition of growth at 10 µM,MCF7 [2],26.7%
same,inhibition of growth at 10 µM,Hs-578T,16.9%
same,inhibition of growth at 10 µM,A549 [3],26.1%
same,inhibition of growth at 10 µM,SK-OV-3,9.78%
same,inhibition of growth at 10 µM,SF-295 [4],37.9%
same,inhibition of growth at 10 µM,COLO 205 [5],0%
same,inhibition of growth at 10 µM,UACC-62,6.13%
same,inhibition of growth at 10 µM,NCI-H522,29.5%
same,inhibition of growth at 10 µM,SF-539,16.2%
same,inhibition of growth at 10 µM,MDA-MB-435,16.9%
same,inhibition of growth at 10 µM,K562,0%
same,inhibition of growth at 10 µM,MDA-MB-468,22.4%
same,inhibition of growth at 10 µM,OVCAR-3 [6],0%
same,inhibition of growth at 10 µM,KM12,0%
same,inhibition of growth at 10 µM,UO-31,0%
same,inhibition of growth at 10 µM,CAKI-1,7.07%
same,inhibition of growth at 10 µM,EKVX,13.5%
same,inhibition of growth at 10 µM,HCT-15,0%
same,inhibition of growth at 10 µM,SN12C,8.73%
same,inhibition of growth at 10 µM,OVCAR-4,60.2%
same,inhibition of growth at 10 µM,SK-MEL-2,0%
same,inhibition of growth at 10 µM,NCI-H460 [7],9.33%
same,inhibition of growth at 10 µM,HCC 2998,0%
same,pIC50,[8],< 4.00
same,inhibition of growth at 10 µM,SF-268,22.2%
same,inhibition of growth at 10 µM,HCT-116,11.8%
same,inhibition of growth at 10 µM,HL-60(TB),6.14%
same,inhibition of growth at 10 µM,NCI-H322M,0%
same,inhibition of growth at 10 µM,MDA-MB-231,21.3%
same,inhibition of growth at 10 µM,RXF 393,2.66%
same,inhibition of growth at 10 µM,M14,0%
same,inhibition of growth at 10 µM,CCRF-CEM,0%
same,inhibition of growth at 10 µM,OVCAR-5,7.52%
same,inhibition of growth at 10 µM,NCI/ADR-RES,20.3%
COc1ccc(C(=O)c2cc(OC)c(OC)c(OC)c2)cc1OP(=O)([O-])[O-].[Na+].[Na+],solubility,[9],soluble
COc1ccc(C(=O)c2cc(OC)c(OC)c(OC)c2)cc1O [PHENSTATIN],GI50,COLO 205 [10],4860 nM
same,GI50,MCF7 [11],34 nM
same,GI50,A498,380 nM
same,GI50,NCI-H460 [12],5.7 nM
same,GI50,OVCAR-3 [13],2.3 nM
same,GI50,DU-145 [14],34 nM
same,GI50,HT-29,1800 nM
same,GI50,SF-295 [15],52 nM
same,GI50,A549 [16],290 nM
same,pIC50,[8],4.82
same,solubility,[9],soluble
same,GI50,HL-60,31 nM
